Data on 4 molecules can be found in paper PMC12166265 (Clinical Pharmacology and Therapeutics, 2025).

One may read the Cmax as the highest concentration seen after dosing. For orientation: AUC means the area under the concentration-time curve, a measure of exposure. A high value points to high exposure. For orientation: AUC(0-t) means exposure summed from dosing to a finite time, without extrapolation to infinity. The term AUC(0-inf) denotes the area under the concentration-time curve extrapolated to infinity. A higher AUC(0-inf) goes with high exposure. As a reminder, the CL/F is clearance divided by bioavailability, as obtained after extravascular dosing. One may read the half-life as how long it takes for the measured level to halve. Low values mean rapid decline, high ones slow decline.

The format of data set [1] is in vivo, human. The following applies: for Effect of eltrombopag administration on plasma concentrations (in words): eltrombopag 75 mg daily for 5 days.
A further data set deals with BCRP. The following applies: 14 healthy males, BMS-986371; cited from earlier work.
The test system of a further data set is ABCG2 p.Q141K variant. The data set is classed as in vivo, human. The gist of the method:
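Open-label fixed-sequence crossover in 11 healthy non-smoking adults aged 18–64. Single oral rosuvastatin 10 mg given after an overnight fast, with fasting continued 4 h. Heparinised venous plasma was stored at −70°C and analysed by LC–MS. ABCG2 c.421C>A was genotyped blind by PCR and Sanger sequencing. Nine CC and two CA subjects were compared at T = 0 h and by noncompartmental PK, using log-transformed geometric means and unpaired t-tests.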

Setting [2] is: both, human, plasma, oral, 10 mg.
Setting [3] is: both, human, plasma, oral, 10 mg, AUC0−4, rosuvastatin alone arm, geometric mean (90% CI).
[4] abbreviates: both, human, plasma, oral, AUC0−4, rosuvastatin + eltrombopag arm, geometric mean (90% CI).
[5] abbreviates: human, in vivo, listed as rosuvastatin.
Where [6] appears, read: rosuvastatin + eltrombopag arm, geometric mean (90% CI).
Where [7] appears, read: rosuvastatin alone arm, geometric mean (90% CI).

Like-named read-outs stand apart in the source and are kept apart here.

For the molecule `Cc1cc2nc3c(=O)[nH]c(=O)nc-3n(C[C@H](O)[C@H](O)[C@H](O)CO)c2cc1C` [Riboflavin], the C0 at 0 h in data set [1] (both, human, plasma, oral) stood at 2.79 ng/mL; in data set [1] (setting [2]), 2.72 ng/mL. Besides, the Cmax in data set [1] (both, human, plasma, oral) was determined as 3.61 ng/mL; in data set [1] (setting [2]) it was 4.16 ng/mL. In data set [1] (setting [2]), this molecule yielded an AUC of 11.7 ng·h/mL. Further, the AUC(0-t) in data set [1] (setting [3]) was determined as 10.6 ng·h/mL; in data set [1] (both, human, plasma, oral, 10 mg, AUC0−24, rosuvastatin alone arm, geometric mean (90% CI)), 65.9 ng·h/mL; in data set [1] (both, human, plasma, oral, 10 mg, mean riboflavin AUC0−4, fasted state, rosuvastatin alone arm) it was 10.6 ng·h/mL; in data set [1] (setting [4]) it was 10.2 ng·h/mL; in data set [1] (both, human, plasma, oral, AUC0−24, rosuvastatin + eltrombopag arm, geometric mean (90% CI)), 65.6 ng·h/mL; in data set [1] (both, human, plasma, oral, mean riboflavin AUC0−4, fasted state, in the presence of eltrombopag), 9.7 ng·h/mL. Moreover, the “Effect of eltrombopag administration on plasma concentrations (in words)” value (“Effect of eltrombopag administration” for short) in data set [1] was “did not lead to corresponding increases”. Besides, the “Increase in riboflavin AUC0−4” value in the data set on BCRP is on record as 1.25 fold. Further, the “Increase in riboflavin AUC0−24” value with BCRP is recorded as 1.14 fold. In addition, the “Increase in riboflavin Cmax” value with BCRP is recorded as 1.11 fold. The “Baseline concentrations, heterozygous p.Q141K vs homozygous reference allele” value in the data set with ABCG2 p.Q141K variant (two p.Q141K (CA) vs nine REF (CC) individuals, T = 0 h) is on record as “no association”.

In data set [1] (both, human, plasma, oral), `CC(C)c1nc(N(C)S(C)(=O)=O)nc(-c2ccc(F)cc2)c1/C=C/[C@@H](O)C[C@@H](O)CC(=O)O` [Rosuvastatin, reference compound] showed an AUC(0-inf) of 116 ng·h/mL, an apparent clearance (CL/F) of 19.7 mL/min/kg, a Cmax of 10.9 ng/mL and a half-life of 8.8 h. In data set [1] (setting [2]), this molecule gave an AUC(0-inf) of 69.1 ng·h/mL, a CL/F of 32.7 mL/min/kg, a Cmax of 5.4 ng/mL and a half-life of 10.4 h. Also, the AUC(0-t) in data set [1] (setting [3]) was found to be 11.8 ng·h/mL. In addition, the AUC(0-t) in data set [1] (setting [4]) stood at 25 ng·h/mL. For the same molecule, in data set [1] (human, in vivo), the “AUC0−4, geometric mean ratio (90% CI) of rosuvastatin + eltrombopag arm to rosuvastatin alone arm” value was 2.12 (1.71–2.62); P = 0.002; the “AUC0−INF, geometric mean ratio (90% CI) of rosuvastatin + eltrombopag arm to rosuvastatin alone arm” value is listed as 1.80 (1.49–2.17); P = 0.002; the “CL/F/kg, geometric mean ratio (90% CI) of rosuvastatin + eltrombopag arm to rosuvastatin alone arm” value was 0.56 (0.46–0.67); P = 0.02; the “Cmax, geometric mean ratio (90% CI) of rosuvastatin + eltrombopag arm to rosuvastatin alone arm” value (“Cmax, geometric mean ratio (90% CI)” for short) is 2.01 (1.59–2.53); P = 0.002. Besides, in data set [1] (human, in vivo), the “T1/2, geometric mean ratio (90% CI) of rosuvastatin + eltrombopag arm to rosuvastatin alone arm” value is 0.88 (0.78–0.99); P = 0.13 and the “V/F/kg, geometric mean ratio (90% CI) of rosuvastatin + eltrombopag arm to rosuvastatin alone arm” value is 0.49 (0.38–0.63); P = 0.004. In addition, in data set [1] (setting [5]), the “AUC0−4, geometric mean ratio (90% CI) of rosuvastatin + eltrombopag arm to rosuvastatin alone arm” value is given as 2.1; the “AUC0−INF, geometric mean ratio (90% CI) of rosuvastatin + eltrombopag arm to rosuvastatin alone arm” value came out at 1.8; the “Cmax, geometric mean ratio (90% CI)” value is on record as “twofold”. For the same molecule, in data set [1] (rosuvastatin + eltrombopag arm), the Tmax is listed as 4 (3.5–5) h. In addition, in data set [1] (setting [6]), the V/F/kg is 14.9 (11.5–17.8) L/kg. In data set [1] (rosuvastatin + eltrombopag arm, geometric mean (90% CI), listed as rosuvastatin), the V/F/kg was 14.9 L/kg. Besides, the Tmax in data set [1] (rosuvastatin alone arm) was 5 (1.5–5) h. For the same molecule, the V/F/kg in data set [1] (setting [7]) is recorded as 29.3 (22.8–37.7) L/kg. Further, the V/F/kg in data set [1] (rosuvastatin alone arm, geometric mean (90% CI), listed as rosuvastatin) is recorded as 29.3 L/kg. In the data set with ABCG2 p.Q141K variant (rosuvastatin 10 mg), the “AUC0–4, fold higher in p.Q141K variant vs reference allele” value amounted to 2.9 fold; the “AUC0–INF, fold higher in p.Q141K variant vs reference allele” value came out at 2.6 fold; the “Cmax, fold higher in p.Q141K variant vs reference allele” value is on record as 2.4 fold.

In the case of Coproporphyrin-I [CP‐I], the “Effect of eltrombopag administration” value in data set [1] was “no effect”. Moreover, in data set [1] (human, in vivo), the “AUC0−24, geometric mean ratio (90% CI) of rosuvastatin + eltrombopag arm to rosuvastatin alone arm” value was 0.96 (0.88–1.04); P = 0.50; the “C0, geometric mean ratio (90% CI) of rosuvastatin + eltrombopag arm to rosuvastatin alone arm” value is given as 0.90 (0.83–0.98); P = 0.05; the “Cmax, geometric mean ratio (90% CI)” value is on record as 0.95 (0.88–1.03); P = 0.33. Also, in data set [1] (setting [6]), the “AUC0−24” value is 16.2 (14.2–18.4) nM*h, the C0 was 0.74 nM and the Cmax came out at 0.89 nM. Also, in data set [1] (setting [7]), the “AUC0−24” value is on record as 16.9 (15.3–18.6) nM*h, the C0 was found to be 0.81 nM and the Cmax came to 0.93 nM.

Regarding Coproporphyrin-III [CP‐III], the “Effect of eltrombopag administration” value in data set [1] is “no effect”. For the same molecule, in data set [1] (human, in vivo), the “AUC0−24, geometric mean ratio (90% CI) of rosuvastatin + eltrombopag arm to rosuvastatin alone arm” value is given as 0.93 (0.80–1.08); P = 0.44; the “C0, geometric mean ratio (90% CI) of rosuvastatin + eltrombopag arm to rosuvastatin alone arm” value was 0.75 (0.64–0.88); P = 0.01; the “Cmax, geometric mean ratio (90% CI)” value is on record as 0.83 (0.70–0.98); P = 0.08. Besides, in data set [1] (setting [6]), the “AUC0−24” value is reported as 1.70 (1.46–1.99) nM*h, the C0 was 0.09 nM and the Cmax came out at 0.11 nM. In data set [1] (setting [7]), the “AUC0−24” value is reported as 1.83 (1.60–2.09) nM*h, the C0 came out at 0.12 nM and the peak level (Cmax) was 0.13 nM.
